# In paper PMC6938543 (Vaccine, 2019):
# Legend:
# [1] = system: Anti-α-PVP/MDPV polyclonal antibody; assay: Competitive magnetic bead-based radioimmunoassay; assay type: binding, rat; conditions: MDPV-t2 tracer; for IC50: structurally related cathinones tested at 10 μM and 100 μM only
# Method in brief: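 Sera came from male SD rats immunized sc with 100 μg bi-specific KLH conjugate plus 150 μL SAS. The competitive magnetic-bead RIA was specific for IgG binding and used tritium-labeled drug as tracer. Full inhibition curves with unlabeled drug gave IC50; one curve used a racemic homologous tritiated tracer. Analogues were tested only at 10 and 100 μM against 5 nM MDPV-t₂, scored as inhibition of tracer binding.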
# drug-specific pAb = conditions: pAb from earlier separate α-PVP and MDPV vaccines; cited from earlier work
# [2] = MDPV and α-PVP serum concentrations after sc challenge dose; assay type: in vivo, rat; conditions: SAS and vaccinated rats, LC-MS/MS
# [3] = humans; cited from earlier work
# [4] = Stability of α-PVP in extracted rat serum; assay type: physicochemical; conditions: 4 °C
# male SD rats = assay type: in vivo, rat; conditions: SAS control rats; sc
# Method in brief: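 Thirteen weeks after initial sc immunization (SAS alone or vaccine plus SAS), male SD rats (n=5–6/group) were habituated 60 min in litter-lined open-field chambers. They then got sc saline or drug at 0.3–5.6 mg/kg in ascending doses, 2–3 days apart, with each drug in a separate study. Video tracking ran 6 h; horizontal distance was summed per rat and reported as mean ± SD.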
Compound,inhibition of MDPV-t2 binding ([1]; 100 μM ligand) [%],IC50 [1] [µM],further results
"CNC(C)Cc1ccc2c(c1)OCO2 (racemic) [MDMA, (±)-3,4-methylenedioxymethamphetamine]",≤ 50,–,–
"CCC(C(=O)c1ccc2c(c1)OCO2)N1CCCC1 (stereo not drawn) [3,4-Methylenedioxy-α-pyrrolidinobutiophenone]",50,100,–
"CC(C(=O)c1ccc2c(c1)OCO2)N1CCCC1 (stereo not drawn) [3,4-Methylenedioxy-α-pyrrolidinopropiophenone]",–,> 100,–
C[C@H](N)C(=O)c1ccccc1 [(S)-Cathinone],–,> 100,–
"CCCC(C(=O)c1ccc2c(c1)OCO2)N1CCCC1 (stereo not shown) [MDPV, 3,4-Methylenedioxypyrovalerone]",–,–,pAb affinities constants (drug-specific pAb): micromolar range; serum concentration 24 h after drug administration [2]: below the lower limit of quantitation; blood concentrations associated with recreational use [3]: 10 to 50 ng/mL; blood concentrations at intoxication and overdose [3]: 50 to 300 ng/mL
CNC(C)C(=O)c1ccc(C)cc1 (stereo not shown) [Mephedrone],–,> 100,–
CNC(C)C(=O)c1ccc2c(c1)OCO2 (stereo not shown) [Methylone],–,> 100,–
CCCC(NC)C(=O)c1ccccc1 (stereo not shown) [Pentedrone],–,> 100,–
CCCC(NC)C(=O)c1ccc2c(c1)OCO2 (stereo not shown) [Pentylone],–,> 100,–
CCCC(C(=O)c1ccc(C)cc1)N1CCCC1 (stereo not shown) [Pyrovalerone],–,–,inhibition of MDPV-t2 binding ([1]; 10 μM ligand): 68%
COC(=O)[C@H]1[C@@H](OC(=O)c2ccccc2)C[C@@H]2CC[C@H]1N2C [cocaine],≤ 50,–,–
NCCc1ccc(O)c(O)c1 [dopamine],≤ 50,–,–
CNC[C@H](O)c1ccc(O)c(O)c1 [epinephrine],≤ 50,–,–
CN[C@@H](C)Cc1ccccc1 [methamphetamine],≤ 50,–,–
NC[C@H](O)c1ccc(O)c(O)c1 [norepinephrine],≤ 50,–,–
c1ccc(C2(N3CCCCC3)CCCCC2)cc1 [phencyclidine],≤ 50,–,–
CN[C@@H](C)[C@@H](O)c1ccccc1 [pseudoephedrine],≤ 50,–,–
NCCc1c[nH]c2ccc(O)cc12 [serotonin],≤ 50,–,–
NCCc1ccc(O)cc1 [tyramine],≤ 50,–,–
"CCCC(C(=O)c1ccccc1)N1CCCC1 (stereo not drawn) [α-PVP, α-pyrrolidinovalerophenone]",–,–,pAb affinities constants (drug-specific pAb): micromolar range; stability in extracted serum [4]: at least 59 h; dose of peak effect on horizontal movement (male SD rats): 1.0 mg/kg; serum concentration 24 h after drug administration [2]: below the lower limit of quantitation
(S)-Methcathinone,–,> 100,–
